Screens: PubChem, several laboratories
Spn DPM-DC inh: blocks S. pneumoniae diphosphomevalonate decarboxylase; purified DPM-DC, PK/LDH coupled NADH fluorescence; calls only at 10 µM; 0.49% of 65,000 active;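 active means the 320 compounds with the highest percent inhibition in the single-dose primary screen, excluding strongly autofluorescent ones, cut at about 32% in these data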;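 further: kinetic rate of NADH fluorescence loss reporting ADP formed by the decarboxylase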
MK inhibit: inhibitors of Streptococcus pneumoniae mevalonate kinase. 0.48% of 65,000 active. inhibition, % at 10 µM. purified MK, PK/LDH-coupled NADH absorbance 340 nm;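 active means ranked among the strongest by inhibition in the single 10 µM screen, a fixed top-ranked set picked for dose follow-up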
S1P3 agonist: agonists of human S1P3 receptor. Q99500. S1P3 NFAT-BLA reporter cells, agonism, FRET ratio; relative to 1 µM S1P, basal subtracted. activation, % at 4.5 µM. 0.1% of 60,000 active. AID 373;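 active means activation above the screen-wide mean plus 3 SD, cut at about 4.5% in these data, passing the limit was not always enough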
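Benchmarks: high control 1 µM S1P / System: stable CHO line with human S1P3, Gα16, NFAT-BLA reporter / Dosing: single compound concentration, 4.5 µM final / Timing: 4 h compound at 37 °C, 2 h substrate at RT / Measured by: FRET β-lactamase substrate fluorescence, excitation 405 nm, 460/535 nm emission ratio, background-subtracted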
Hsp90 block: displaces geldanamycin probe from tumor Hsp90; NCI-N417 lysate Hsp90, Cy3B-geldanamycin FP displacement; inhibition, % at 30 µM; 0.35% of 64,000 active;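 active means inhibition above 50%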;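 further: 0% = tracer plus lysate wells and 100% = tracer alone without lysate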
PMK inhibit: blocks S. pneumoniae phosphomevalonate kinase | purified PMK, PK/LDH-coupled NADH absorbance 340 nm | inhibition, % at 10 µM | 0.49% of 65,000 active | AID 539;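 active means top-ranked compounds by inhibition in the single 10 µM screen, taking a fixed number of the strongest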;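 further: 0% = full reaction with DMSO carrier and 100% = background rate without enzyme reaction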
S1P1 ag pot: agonists and agonism potentiators of human S1P1 receptor; S1P1 CRE-bla cells, forskolin, beta-lactamase FRET, potentiator mode; S1P1 agonist co-added at EC20, 2 nM; 100% = saturating reference agonist, 0% = basal; P21453; 0.57% of 56,000 active; activation, % at 9.5 µM;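 active means activation above a cutoff set at the mean activation of all tested compounds plus 3 SD, cut at about 54% in these data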;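 further: forskolin at 4 µM as EC80 and the EC20 agonist is SEW2871; 100% = SEW2871 at its EC100 plus forskolin at EC80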
Target sequence (P21453 whole entry, looked up): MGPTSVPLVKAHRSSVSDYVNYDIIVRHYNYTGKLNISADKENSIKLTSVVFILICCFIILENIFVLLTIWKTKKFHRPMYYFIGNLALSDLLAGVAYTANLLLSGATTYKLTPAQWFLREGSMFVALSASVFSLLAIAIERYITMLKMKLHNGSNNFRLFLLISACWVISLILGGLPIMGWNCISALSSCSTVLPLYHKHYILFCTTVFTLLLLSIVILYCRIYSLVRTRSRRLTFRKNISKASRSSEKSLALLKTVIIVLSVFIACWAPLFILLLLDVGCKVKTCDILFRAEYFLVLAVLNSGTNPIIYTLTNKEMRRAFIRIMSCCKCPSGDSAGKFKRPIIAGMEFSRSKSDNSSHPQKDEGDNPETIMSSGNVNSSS
The depositor's hits bear a star; i = inactive; / = not tested or not shown; + = active, no number. Sampled rows, rich in hits. Any-hit rate of the full collection: about 2.2%.

SMILES	Spn DPM-DC inh	MK inhibit	S1P3 agonist	Hsp90 block	PMK inhibit	S1P1 ag pot
O=c1c2cc(N3CCOCC3)ccc2[nH]c(=S)n1CC1CCCO1 (stereo not drawn)	i	13	/	2	18	/
Cc1cc(NC(=O)c2cc(C3CC3)on2)no1	i	57*	1	-3	0	-16
Cc1nn(-c2ccccc2)c2c1C(O)n1c(nc3ccccc31)S2 (stereo not drawn)	i	+	-1	3	10	-6
COc1cc(NC(=O)c2cc(CC(C)C)on2)c(OC)cc1Cl	i	57*	0	-2	2	-2
Clc1cc(Br)ccc1OCCOCCN1CCOCC1	i	44*	-3	0	1	-5
CCOC(=O)c1sc(Nc2nc3c(OC)cccc3s2)nc1C	+	0	0	2	10	-164
NC(CC(=O)O)c1cccc(OCc2ccccc2)c1 (stereo not drawn)	i	1	-1	1	14	3
O=C(NCc1ccco1)c1cc2ccc(O)cc2oc1=O	/	9	12*	-5	8	-154
CCOc1ccccc1N1CCN(Cc2cccc(OC)c2OC)CC1	i	49*	-2	-2	2	-9
CCOc1ccc(N2CC(C(=O)OC)CC2=O)cc1 (stereo not drawn)	+	8	-1	-6	0	/
COCCCn1c(=S)[nH]c2ccc(N3CCOCC3)cc2c1=O	+	4	/	-1	15	/
O=C(NCc1ccco1)C(c1cccnc1)N(C(=O)Cn1nnc2ccccc21)c1ccc(F)cc1 (stereo not drawn)	i	13	-2	-8	11	-12
NC(=S)c1ccc[n+]([C@@H]2O[C@@H](COP(=O)([O-])OP(=O)(O)OC[C@H]3O[C@@H](n4cnc5c(N)ncnc54)C(OP(=O)(O)O)[C@H]3O)C(O)C2O)c1 (stereo partly drawn)	/	/	/	0	/	/
CCN(CC)CCC(=O)Nc1cc(OC)cc2cccnc12	/	/	/	6	/	/
O=C(Nc1cccnc1)C(Cc1ccccc1)n1cccc1 (stereo not drawn)	i	0	1	-4	4	-1
CCOC(=O)c1sc(NC(=O)C2CC2)nc1C	i	1	0	-1	4	-16
O=S(=O)(NCC(c1cccnc1)N1CCN(c2ccccc2)CC1)c1cc(F)ccc1F (stereo not drawn)	i	0	/	-6	20	/
CC(C)NC(=O)CSc1nnc(-c2ccc(S(=O)(=O)N3CCCC3)cc2)n1CC1CCCO1 (stereo not drawn)	i	45*	0	1	11	2
CCn1c(N)c(C(=O)NC)sc1=S	i	29	0	-1	7	-10
Cc1nc2ccccc2c(=O)n1/N=C/c1ccc(N(C)C)cc1	i	10	-1	0	10	10
CCCCC/C=C\CC(O)/C=C/c1cccc(CC(O)CCCCO)n1 (stereo not drawn)	/	/	/	-2	/	/
COc1ccc2cc(C(=O)NCc3ccco3)c(=O)oc2c1	/	15	0	-2	5	2
CCN1C(=O)/C(=C2/Sc3ccc(OC)cc3N2C)SC1=Nc1ccc(C(C)=O)cc1	i	1	/	4	25*	/
CCC(Sc1nncn1C)C(=O)Nc1ccccc1OC (stereo not drawn)	i	8	-1	4	9	-18
CC(=O)NC(C)C(=O)OCC(=O)Nc1ccc(Br)cc1 (stereo not drawn)	i	1	/	-3	8	/
SMILES	Spn DPM-DC inh	MK inhibit	S1P3 agonist	Hsp90 block	PMK inhibit	S1P1 ag pot
CCc1ccc(CNc2ccc(N3CCN(C(C)=O)CC3)cc2)cc1	i	1	0	57*	0	-6
Cc1ccc(C(C)C)c(OCc2nc(-c3nonc3N)no2)c1	i	1	17*	-3	2	92*
Cc1cccc(NC(=O)c2cnc3sccn3c2=O)n1	i	+	0	-1	0	-12
O=C(O)CCC(=O)N1CCCC1C(=O)O (stereo not drawn)	/	/	/	2	/	/
COc1cc(NC(=O)c2cccs2)c(C(=O)OCC(=O)NCc2ccco2)cc1OC	+	5	0	-6	13	-15
CN(C(=O)C1CCOC1)c1nnc(C2CCOC2)s1 (stereo not drawn)	i	1	0	0	27*	2
COc1cc(NS(=O)(=O)c2ccc([N+](=O)[O-])cc2[N+](=O)[O-])c2ncccc2c1	/	/	/	26	/	/
O=S(=O)(c1ccc2ccccc2c1)N1CCCCC1	i	6	0	-3	0	-6
O=C1C(Cl)=C(NCC2CCCO2)C(=O)N1Cc1ccccc1 (stereo not drawn)	+	7	-1	-5	13	-12
COC(=O)CNc1nc(-c2ccccc2F)nc2ccccc12	i	2	0	5	28*	-4
c1ccc2c(c1)CCN(c1ncnc3nc[nH]c13)C2	i	10	0	-3	4	-5
CCN(CCNC(=O)C1CCN(c2nnc(-n3cccc3)s2)CC1)c1ccccc1	+	11	1	-4	11	-2
CC(=O)Nc1nc(=S)n(-c2ccccc2)[nH]1	i	3	0	-1	0	-20
CCOc1ccccc1CN1CCN(S(=O)(=O)CC)CC1	i	58*	-1	-1	10	-12
CCN(CC)S(=O)(=O)c1ccc(NC2c3ncccc3C(=O)N2Cc2ccccc2)cc1 (stereo not drawn)	i	50*	0	-3	12	11
O=c1c2cc(N3CCOCC3)ccc2[nH]c(=S)n1Cc1ccccn1	+	4	/	-2	14	/
Cc1nc(Nc2ncc3c(n2)CCCC3=O)nc2ccccc12	i	6	0	-12	0	-9
O=C(O)CCS(=O)(=O)Cc1ccccc1F	i	1	/	0	27*	/
Cc1c(C(=O)OC(C)CCN(C)C)oc2ccccc12 (stereo not drawn)	i	4	-1	-6	7	8
CCOC(=O)C1CCN(Cc2ccc(F)cc2)CC1	i	2	-1	0	7	-2
CC(C(=O)Nc1ccc2c(c1)OCO2)N(c1ccc(Cl)cc1)S(C)(=O)=O (stereo not drawn)	i	3	-1	0	6	/
Cc1cc(C)n(-c2nc(NCCCO)c3c4c(sc3n2)CCCC4)n1	i	0	41*	11	7	-84
CCCS(=O)(=O)N1CCN(Cc2ccccc2OCC)CC1	i	0	-1	-1	0	/
CN(C)Cc1nc2ccccc2c(=O)n1Cc1nc(-c2cc3ccccc3o2)cs1	+	4	0	-4	19	-24
O=C(NCc1cn2ccccc2n1)c1ccccc1	i	52*	-1	-1	12	4
Cc1cc(C)n(-c2nc(NCCO)c3c4c(sc3n2)CCCC4)n1	i	2	28*	-1	9	-68
N/C(=N\c1nc2c(c(=O)[nH]1)CCCC2)Nc1ccccc1	i	7	0	-1	14	65*
